Reference: article PMC3082038 (Cancer Chemotherapy and Pharmacology, 2010)

Key:
[1] = 100 mg/m^2 after meals, previous clinical study; cited from earlier work
ELAM-1 = assay: Angiogenesis-related factor: ELAM-1; format: in vivo, human
Outline: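 Plasma and urine were collected from patients before treatment and after day 8 and day 28 of oral test compound dosing, and analysed at a central commercial laboratory. ELISA kits were used for human VEGF (plasma and urine), ELAM-1, VCAM-1 and soluble t-PA. Soluble PAI-1 was measured by latex photometric immunoassay. Values are reported as median (range) per time point.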

[2] = test system: Japanese patients with solid tumors; assay: Phase I safety: drug-related adverse events, DLT, MTD, recommended dose; format: in vivo, human; conditions: for Recommended dosage: after-meal conditions
Outline: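 Dose escalation used three-patient cohorts, alternating b.i.d. and t.i.d., starting at 200 mg/m2 b.i.d. Oral dosing was by body surface area for 28 days continuously. b.i.d. doses were taken within 1 h after meals, about 12 h apart; t.i.d. doses about 6 or 12 h apart. Patients were assessed at least weekly and graded by NCI-CTC v2.0. DLT: grade ≥3 non-haematological or grade ≥4 haematological drug-related event. MTD: DLT in 2/3 or 3/6 patients.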

[3] = b.i.d. 200 mg/m^2 × 2, n = 3, G1
[4] = b.i.d. 200 mg/m^2 × 2, n = 3, G2
[5] = b.i.d. 400 mg/m^2 × 2, n = 6, G1
[6] = b.i.d. 400 mg/m^2 × 2, n = 6, G2
[7] = b.i.d. 400 mg/m^2 × 2, n = 6, G3
[8] = b.i.d. 500 mg/m^2 × 2, n = 3, G1
[9] = b.i.d. 500 mg/m^2 × 2, n = 3, G2
[10] = t.i.d. 200 mg/m^2 × 3, n = 6, G1
[11] = t.i.d. 200 mg/m^2 × 3, n = 6, G2
[12] = t.i.d. 400 mg/m^2 × 3, n = 6, G1
[13] = t.i.d. 400 mg/m^2 × 3, n = 6, G2
[14] = t.i.d. 400 mg/m^2 × 3, n = 6, G4

Cc1[nH]c(/C=C2\C(=O)Nc3ccccc32)c(C)c1CCC(=O)O [TSU-68, (Z)-5-[(1,2-dihydro-2-oxo-3H-indol-3-ylidene)methyl]-2,4-dimethyl-1H-pyrrole-3-propanoic acid]
Absolute bioavailability [1]: 42% | ELAM-1, median (ELAM-1; day 8, 23 patients): 50 ng/mL | ELAM-1, range (ELAM-1; day 8, 23 patients): 13 to 136 ng/mL | ELAM-1, median (ELAM-1; day 28, 22 patients): 45.5 ng/mL | ELAM-1, range (ELAM-1; day 28, 22 patients): 17 to 114 ng/mL | Patients experiencing DLTs ([2]; 400 mg/m^2 b.i.d. dose level, three plus three patients, grade 3 dyspnea, hypoxemia, pleural effusion and anorexia, and unacceptable grade 2 anorexia): 2 patients | Dose-limiting toxicity (DLT) ([2]; 500 mg/m^2 b.i.d. dose level): not found | Toxicity ≥ G3-4 ([2]; Pt 4, SCLC, b.i.d. 400 mg/m^2 (1,200 mg/day)): G3 (DLT) | Toxicity ≥ G3-4 ([2]; Pt 5, NSCLC, b.i.d. 400 mg/m^2 (1,200 mg/day)): – (DLT) | Toxicity ≥ G3-4 ([2]; Pt 19, NSCLC, t.i.d. 400 mg/m^2 (2,400 mg/day)): G4 (DLT) | Abdominal pain upper, Total no. (%) ([2]; all dose levels, n = 24): 5 (20.8) no. (%) | Abdominal pain, Total no. (%) ([2]; all dose levels, n = 24): 11 (45.8) no. (%) | Alkaline phosphatase increased, Total no. (%) ([2]; all dose levels, n = 24): 13 (54.2) no. (%) | Anorexia, Total no. (%) ([2]; all dose levels, n = 24): 12 (50.0) no. (%) | Back pain, Total no. (%) ([2]; all dose levels, n = 24): 5 (20.8) no. (%) | Blood albumin decreased, Total no. (%) ([2]; all dose levels, n = 24): 20 (83.3) no. (%) | Diarrhea, Total no. (%) ([2]; all dose levels, n = 24): 17 (70.8) no. (%) | Discoloration urine/stool, Total no. (%) ([2]; all dose levels, n = 24): 24 (100) no. (%) | Dyspnea, Total no. (%) ([2]; all dose levels, n = 24): 1 (4.2) no. (%) | Face edema, Total no. (%) ([2]; all dose levels, n = 24): 6 (25.0) no. (%) | Headache, Total no. (%) ([2]; all dose levels, n = 24): 7 (29.2) no. (%) | Hypoxia, Total no. (%) ([2]; all dose levels, n = 24): 1 (4.2) no. (%) | Malaise, Total no. (%) ([2]; all dose levels, n = 24): 18 (75.0) no. (%) | Nauseous, Total no. (%) ([2]; all dose levels, n = 24): 9 (37.5) no. (%) | Pericardial effusion, Total no. (%) ([2]; all dose levels, n = 24): 1 (4.2) no. (%) | Pleural effusion, Total no. (%) ([2]; all dose levels, n = 24): 5 (20.8) no. (%) | Vomiting, Total no. (%) ([2]; all dose levels, n = 24): 8 (33.3) no. (%) | γ-glutamyltransferase increased, Total no. (%) ([2]; all dose levels, n = 24): 6 (25.0) no. (%) | No. maximum grade (patients, drug-related adverse events) [2, 3]: 0 | Number of patients with drug-related Alkaline phosphatase increased [2, 3]: 1 | Number of patients with drug-related Anorexia [2, 3]: 2 | Number of patients with drug-related Blood albumin decreased [2, 3]: 1 | Number of patients with drug-related Diarrhea [2, 3]: 1 | Number of patients with drug-related Discoloration urine/stool [2, 3]: 3 | Number of patients with drug-related Malaise [2, 3]: 1 | Number of patients with drug-related Serum total protein decreased [2, 3]: 1 | No. maximum grade (patients, drug-related adverse events) [2, 4]: 3 | Number of patients with drug-related Abdominal pain [2, 4]: 2 | Number of patients with drug-related Blood albumin decreased [2, 4]: 1 | Number of patients with drug-related Diarrhea [2, 4]: 1 | Number of patients with drug-related Malaise [2, 4]: 1 | Number of patients with drug-related Nauseous [2, 4]: 1 | Number of patients with drug-related Vomiting [2, 4]: 1 | No. maximum grade (patients, drug-related adverse events) ([2]; b.i.d. 200 mg/m^2 × 2, n = 3, G3): 0 | No. maximum grade (patients, drug-related adverse events) ([2]; b.i.d. 200 mg/m^2 × 2, n = 3, G4): 0 | No. maximum grade (patients, drug-related adverse events) [2, 5]: 0 | Number of patients with drug-related Abdominal pain [2, 5]: 1 | Number of patients with drug-related Abdominal pain upper [2, 5]: 1 | Number of patients with drug-related Alkaline phosphatase increased [2, 5]: 6 | Number of patients with drug-related Anorexia [2, 5]: 2 | Number of patients with drug-related Back pain [2, 5]: 1 | Number of patients with drug-related Blood albumin decreased [2, 5]: 2 | Number of patients with drug-related Diarrhea [2, 5]: 5 | Number of patients with drug-related Discoloration urine/stool [2, 5]: 6 | Number of patients with drug-related Headache [2, 5]: 1 | Number of patients with drug-related Malaise [2, 5]: 4 | Number of patients with drug-related Nauseous [2, 5]: 2 | Number of patients with drug-related Pleural effusion [2, 5]: 1 | Number of patients with drug-related Vomiting [2, 5]: 2 | Number of patients with drug-related γ-glutamyltransferase increased [2, 5]: 1 | No. maximum grade (patients, drug-related adverse events) [2, 6]: 5 | Number of patients with drug-related Abdominal pain [2, 6]: 2 | Number of patients with drug-related Anorexia [2, 6]: 1 | Number of patients with drug-related Back pain [2, 6]: 1 | Number of patients with drug-related Blood albumin decreased [2, 6]: 2 | Number of patients with drug-related Headache [2, 6]: 2 | Number of patients with drug-related Nauseous [2, 6]: 1 | Number of patients with drug-related Serum total protein decreased [2, 6]: 1 | Number of patients with drug-related γ-glutamyltransferase increased [2, 6]: 2 | No. maximum grade (patients, drug-related adverse events) [2, 7]: 1 | Number of patients with drug-related Anorexia [2, 7]: 1 | Number of patients with drug-related Dyspnea [2, 7]: 1 | Number of patients with drug-related Hypoxia [2, 7]: 1 | Number of patients with drug-related Pleural effusion [2, 7]: 1 | No. maximum grade (patients, drug-related adverse events) ([2]; b.i.d. 400 mg/m^2 × 2, n = 6, G4): 0 | No. maximum grade (patients, drug-related adverse events) [2, 8]: 0 | Number of patients with drug-related Abdominal pain upper [2, 8]: 1 | Number of patients with drug-related Alkaline phosphatase increased [2, 8]: 1 | Number of patients with drug-related Anorexia [2, 8]: 2 | Number of patients with drug-related Blood albumin decreased [2, 8]: 1 | Number of patients with drug-related Diarrhea [2, 8]: 1 | Number of patients with drug-related Discoloration urine/stool [2, 8]: 3 | Number of patients with drug-related Face edema [2, 8]: 1 | Number of patients with drug-related Headache [2, 8]: 1 | Number of patients with drug-related Malaise [2, 8]: 3 | Number of patients with drug-related Nauseous [2, 8]: 3 | Number of patients with drug-related Pleural effusion [2, 8]: 1 | Number of patients with drug-related Serum total protein decreased [2, 8]: 1 | Number of patients with drug-related Vomiting [2, 8]: 2 | No. maximum grade (patients, drug-related adverse events) [2, 9]: 3 | Number of patients with drug-related Abdominal pain upper [2, 9]: 1 | Number of patients with drug-related Blood albumin decreased [2, 9]: 2 | Number of patients with drug-related Headache [2, 9]: 1 | Number of patients with drug-related Serum total protein decreased [2, 9]: 1 | No. maximum grade (patients, drug-related adverse events) ([2]; b.i.d. 500 mg/m^2 × 2, n = 3, G3): 0 | No. maximum grade (patients, drug-related adverse events) ([2]; b.i.d. 500 mg/m^2 × 2, n = 3, G4): 0 | Recommended dose suggested by the Independent Data Monitoring Committee ([2]; b.i.d. after meals): 400 mg/body | Recommended dosage ([2]; b.i.d.): ≤ 400 mg/m^2 | No. maximum grade (patients, drug-related adverse events) [2, 10]: 1 | Number of patients with drug-related Abdominal pain [2, 10]: 1 | Number of patients with drug-related Alkaline phosphatase increased [2, 10]: 2 | Number of patients with drug-related Anorexia [2, 10]: 2 | Number of patients with drug-related Blood albumin decreased [2, 10]: 5 | Number of patients with drug-related Diarrhea [2, 10]: 4 | Number of patients with drug-related Discoloration urine/stool [2, 10]: 6 | Number of patients with drug-related Face edema [2, 10]: 2 | Number of patients with drug-related Malaise [2, 10]: 6 | Number of patients with drug-related Nauseous [2, 10]: 1 | Number of patients with drug-related Pleural effusion [2, 10]: 1 | Number of patients with drug-related Serum total protein decreased [2, 10]: 1 | Number of patients with drug-related Vomiting [2, 10]: 3 | Number of patients with drug-related γ-glutamyltransferase increased [2, 10]: 1 | No. maximum grade (patients, drug-related adverse events) [2, 11]: 5 | Number of patients with drug-related Abdominal pain [2, 11]: 2 | Number of patients with drug-related Abdominal pain upper [2, 11]: 2 | Number of patients with drug-related Back pain [2, 11]: 1 | Number of patients with drug-related Blood albumin decreased [2, 11]: 1 | Number of patients with drug-related Diarrhea [2, 11]: 1 | No. maximum grade (patients, drug-related adverse events) ([2]; t.i.d. 200 mg/m^2 × 3, n = 6, G3): 0 | No. maximum grade (patients, drug-related adverse events) ([2]; t.i.d. 200 mg/m^2 × 3, n = 6, G4): 0 | No. maximum grade (patients, drug-related adverse events) [2, 12]: 0 | Number of patients with drug-related Abdominal pain [2, 12]: 1 | Number of patients with drug-related Alkaline phosphatase increased [2, 12]: 2 | Number of patients with drug-related Anorexia [2, 12]: 1 | Number of patients with drug-related Blood albumin decreased [2, 12]: 3 | Number of patients with drug-related Diarrhea [2, 12]: 3 | Number of patients with drug-related Discoloration urine/stool [2, 12]: 6 | Number of patients with drug-related Face edema [2, 12]: 3 | Number of patients with drug-related Headache [2, 12]: 2 | Number of patients with drug-related Malaise [2, 12]: 3 | Number of patients with drug-related Nauseous [2, 12]: 1 | Number of patients with drug-related Pleural effusion [2, 12]: 1 | Number of patients with drug-related Serum total protein decreased [2, 12]: 1 | Number of patients with drug-related γ-glutamyltransferase increased [2, 12]: 2 | No. maximum grade (patients, drug-related adverse events) [2, 13]: 5 | Number of patients with drug-related Abdominal pain [2, 13]: 2 | Number of patients with drug-related Alkaline phosphatase increased [2, 13]: 1 | Number of patients with drug-related Anorexia [2, 13]: 1 | Number of patients with drug-related Back pain [2, 13]: 2 | Number of patients with drug-related Blood albumin decreased [2, 13]: 2 | Number of patients with drug-related Diarrhea [2, 13]: 1 | No. maximum grade (patients, drug-related adverse events) ([2]; t.i.d. 400 mg/m^2 × 3, n = 6, G3): 0 | No. maximum grade (patients, drug-related adverse events) [2, 14]: 1 | Number of patients with drug-related Pericardial effusion [2, 14]: 1 | MTD (maximum tolerated dose) ([2]; t.i.d. after meals, up to 400 mg/m^2): not reached | Recommended dosage ([2]; t.i.d.): ≤ 400 mg/m^2
